An excerpt weighted towards active compounds, which were near 2.8% of everything screened.
Mcl1 Bid PPI: disrupts binding of human Mcl-1 to Bid peptide; Q07820; TR-FRET Mcl-1/Bid-Dy647 peptide binding, 1536-well; inhibition, % at 21.7 µM; 220,000 tested, 0.97% active;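 active = compounds that cut the binding signal by more than half at the single screening dose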;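 note: His-tagged Mcl-1 with europium anti-His antibody binding Bid BH3 peptide; 0% = Mcl-1 plus peptide wells and 100% = peptide-only wells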
Target sequence (Q07820 whole entry, looked up): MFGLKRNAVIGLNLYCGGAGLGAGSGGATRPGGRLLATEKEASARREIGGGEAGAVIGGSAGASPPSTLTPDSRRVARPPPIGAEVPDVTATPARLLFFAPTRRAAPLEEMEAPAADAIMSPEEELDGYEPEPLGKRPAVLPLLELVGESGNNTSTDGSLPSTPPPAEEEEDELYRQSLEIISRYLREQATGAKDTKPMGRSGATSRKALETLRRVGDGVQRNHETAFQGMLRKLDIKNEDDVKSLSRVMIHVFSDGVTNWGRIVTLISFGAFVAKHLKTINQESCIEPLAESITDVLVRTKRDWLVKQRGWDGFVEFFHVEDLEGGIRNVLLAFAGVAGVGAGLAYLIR
Calb biofilm kill: mixtures killing C. albicans biofilm. C. albicans biofilm persisters + clotrimazole, fluorescence viability; primary screen in compound mixtures of four per well. inhibition, % at 7.6 µM. 120,000 tested, 0.02% active;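 active = inhibition above 30.3% in the primary screen of four-compound pools, then above 30% when the compound was retested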;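 note: compounds exposed to preformed 24 h biofilms for 48 h; 0% = untreated biofilm control and 100% = clotrimazole plus chlorhexidine kill blank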
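Incubation: 24 h biofilm formation, then 48 h compound exposure, 37 °C | Material: C. albicans biofilms | Buffer or medium: RPMI/MOPS medium, pH 7.0 | Measured by: 2-h Alamar Blue fluorescence, 535/590 nm excitation/emission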
Bim-Mcl-1: inhibitors of Bim-Mcl-1 interaction, human. Q07820. Bead-based flow cytometry, Bim peptide-Mcl-1 binding. inhibition, % at 10 µM. 190,000 tested, 0.1% active. AID 1009; in the data active = inhibition above about 40%;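 note: 0% = no compound tracer wells and 100% = peptide blocker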
Arbovirus inh: blocks arbovirus infection; AID 1251; arbovirus infection cell-based antiviral screen; 200,000 tested, 0.37% active; inhibition, % at 10 µM; in the data active = inhibition above about 30%
Mcl1-Noxa inh: Mcl-1/Noxa interaction inhibition; TR-FRET Mcl-1/Noxa peptide binding, 2 h; inhibition, % at 21.7 µM; 220,000 tested, 1.5% active; AID 1022;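 active = compounds that cut the protein-peptide binding signal by more than 50% relative to plate controls in a single-dose test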;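 note: His-tagged Mcl-1 with rhodamine Noxa BH3 peptide and terbium anti-His antibody; 0% = Mcl-1 plus Noxa peptide wells and 100% = peptide-only wells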
Calpain2 inh: inhibitors of pig calpain II | purified calpain II, fluorogenic peptide substrate, 30 min | inhibition, % at 16 µM | 220,000 tested, 0.37% active;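 active = inhibition above about 50%, limit read from the data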
Starred values were filed as active, the others as inactive; i = inactive; x = not tested or not shown.

SMILES	Mcl1 Bid PPI	Calb biofilm kill	Bim-Mcl-1	Arbovirus inh	Mcl1-Noxa inh	Calpain2 inh
Cn1c(=O)n(CCc2ccccc2)c(=O)c2c1nc1n2CCCN1CCc1ccccc1	27	x	2	-24	19	69*
CCOC(=O)c1sc2ncn(/N=C/c3ccc(O)c(OC)c3)c(=O)c2c1C	15	14	0	-3	53*	-83
O=C(Nc1ccc2c(c1)OCCO2)c1ccc2ccccc2n1	-11	6	0	-6	14	10
COC(=O)c1ccsc1NC(=O)C1COc2ccccc2O1 (stereo not drawn)	-10	x	1	31*	-1	2
CCSc1nc2c(c(=O)[nH]c(=O)n2C)n1C/C=C(/C)Cl	-38	x	2	4	8	8
Cc1ccc(-c2csc(NC(=O)C3CC=CCC3C(=O)O)c2C(=O)OC(C)C)cc1 (stereo not drawn)	-30	x	-10	47*	29	11
Cn1c(CSCc2ccc(Cl)cc2)nnc1SCC(=O)Nc1nccs1	7	5	1	-3	18	16
CCn1c(-c2cc(Cl)ccc2OC)n[nH]c1=S	42	x	-4	4	59*	-22
O=C(NC1CCN(C(=O)C2CCCCC2)CC1)c1ccccc1	-17	26	x	x	7	-15
CC(C)Cn1c(-c2ccccc2F)n[nH]c1=S	-26	x	-1	-5	3	41
O=C(Cc1ccc(Nc2nc3ccc(Br)cc3[nH]2)cc1)NCCc1cccs1	-9	x	-5	-29	27	40
Cc1ccc(C)[n+](CC(=O)N2CCCCC2)c1	-23	12	-3	6	-8	-23
C/C(=N\Nc1ccc(F)cc1F)c1cccs1	-80	6	0	-31	-12	-14
O=C(NCCc1ccccc1)C1CCN(Cc2ccccc2F)CC1	11	12	-6	-5	8	-3
CSc1ccccc1NC(=O)CNCCCN1CCOCC1	89*	15	x	x	39	-17
CN(C)c1ccc(NC(=O)Nc2csc3ccccc23)cc1	-8	17	x	x	57*	27
CCN(CC)CCNC(=O)c1ccc(NC(=O)c2ccc(F)cc2F)cc1	-5	0	-1	-4	-12	-17
Cc1ccc(C2(c3noc(CN(C)Cc4cccnc4)n3)CCCC2)cc1	-36	7	0	0	0	-11
CCN(CC)c1ccc(NC(=O)c2cccc(OC)c2)c(C)c1	-33	x	-1	-21	22	14
Nc1cc(N)nc(SCC(=O)c2ccc3c(c2)NC(=O)CO3)n1	-35	-4	-4	-2	3	-27
CC(NC(=O)Cc1cccc(C(F)(F)F)c1)c1ccc(F)cc1 (stereo not drawn)	-11	-11	3	-2	3	11
S=C(Nc1ccc2c(c1)OCO2)N1CCN(Cc2ccco2)CC1	-57	9	0	-2	1	-27
COc1ccc(NC(=O)CN(C)C(C)C(=O)N2CCCCC2)cc1 (stereo not drawn)	56*	x	-3	7	24	-4
COc1ccccc1NC(=O)c1sc2ncn(Cc3cccc(C)c3)c(=O)c2c1C	-4	x	1	-4	2	i
Cc1cc(C)c2c(N=CN(C)C)c(C(=O)N3CCN(c4ncccn4)CC3)sc2n1	-19	x	1	16	-7	-44
SMILES	Mcl1 Bid PPI	Calb biofilm kill	Bim-Mcl-1	Arbovirus inh	Mcl1-Noxa inh	Calpain2 inh
CCOC(=O)c1ccc(N2CCN(c3ccccc3F)CC2)c(NC(=O)Nc2ccccc2)c1	-27	-8	-7	31*	-19	-15
COc1cc(/C=N/NC(=O)c2ccc([N+](=O)[O-])cc2Cl)cc(Br)c1O	-42	9	9	3	82*	45
CC(=O)N(/N=C/c1cccc(C)c1)c1nc(-c2ccc(Br)cc2)cs1	99*	x	-2	13	2	-30
O=c1c2c3c(sc2[nH]c(=S)n1Cc1ccco1)CCC3	-50	14	x	x	76*	-4
Cc1cc(C)c(S(=O)(=O)CCC(C)C)c(=O)[nH]1	-27	5	5	-2	3	-17
N#Cc1c(Cl)cccc1Oc1ccc(S(=O)(=O)Nc2ccccc2)cc1	16	22	x	x	12	51*

Bioassay records as filed in PubChem.
